The values below come from ChEMBL document CHEMBL4325827, “Bifidenone: Structure-Activity Relationship and Advanced Preclinical Candidate” (J Med Chem, 2018).

Molecules are shown by their SMILES.

For one data set, the system named is M14. Briefly: Antiproliferative activity against human M14 cells after 72 hrs by CellTiter 96 aqueous nonradioactive cell proliferation assay. The format is functional, cell-based. Particulars: M14, 72 h; call rule not given here. In a few lines: (§1)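 Antiproliferation in cultured tumour cells, at least 3 replicate wells per concentration per experiment. NCI-H460 came from ATCC. M14, NCI/ADR-RES, OVCAR-4, HCT-15, ACHN and SF-295 came from the National Cancer Institute. IC50 reported from single experiments where no SD is given.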

Data set [1] can be described thus: Time at which plasma concentration stays above NCI-H460 IC50 in Crl:NU(NCr)-Foxn1 nu mouse xenografted with human NCI-H460 cells at 40 mg/kg, ip injected via vehicle consisting 40% propylene glycol, 20% tween-20, 20% PEG400, and 20% ethanol by LC-MS analysis. The format is ADME, organism-based. To be noted: in vivo. (In xenograft studies the graft and the host belong to different species.)

Data set [2] can be described thus: Plasma concentration in Crl:NU(NCr)-Foxn1 nu mouse at 40 mg/kg, ip injected via vehicle consisting 40% propylene glycol, 20% tween-20, 20% PEG400, 20% ethanol […] by LC-MS analysis. The format is ADME, organism-based. To be noted: in vivo. The method, boiled down: (§2)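 Male Nu/Nu mice, some bearing NCI-H460 or LOX-IMVI xenografts, given a single ip dose at 3 mL/kg. Organic vehicle components were dissolved first, with the aqueous part added gradually. Mice were euthanized at 1 h or 3 h. Cardiac blood was taken into NaEDTA/NaF plasma separator tubes. Quantification used loratadine internal standard against a spiked blank-plasma curve. Tumours were run as duplicate ~200 mg samples homogenized in 3% SDS and extracted twice with ethyl acetate, assuming 1 g tissue = 1 mL.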

Data set [3] in a line: Plasma concentration in Crl:NU(NCr)-Foxn1 nu mouse at 40 mg/kg, ip injected via vehicle consisting 25% propylene glycol, 20% tween-20, 20% PEG400, 20% ethanol by LC-MS analysis. The format is ADME, organism-based. Particulars: in vivo. In a few lines: as §2
Data set [4] can be described thus: Plasma concentration in Crl:NU(NCr)-Foxn1 nu mouse at 40 mg/kg, ip injected via vehicle consisting 45% propylene glycol, <3 % tween-20, 20% PEG400, 20% ethanol by LC-MS analysis. Particulars: in vivo. The format is ADME, organism-based. In a few lines: as §2
Data set [5] in a line: Time at which plasma concentration stays above NCI-H460 IC50 in Crl:NU(NCr)-Foxn1 nu mouse xenografted with human NCI-H460 cells at 40 mg/kg, ip injected via vehicle consisting 40.5% propylene glycol, 2.7% tween-20, 31.5% PEG400, 15.3% ethanol and 10% water by LC-MS analysis. The format is ADME, organism-based. To be noted: in vivo.
The nature of data set [6]: Ratio of plasma concentration in Crl:NU(NCr)-Foxn1 nu mouse at 40 mg/kg, ip injected via vehicle consisting 40.5% propylene glycol, 2.7% tween-20, 31.5% PEG400, 15.3% ethanol and 10% water measured at 30 mins post injection to IC50 for human NCI-H460 cells. The format is ADME, organism-based. To be noted: in vivo, 0.5 h.
Data set [7] is described as follows: Ratio of plasma concentration in Crl:NU(NCr)-Foxn1 nu mouse at 40 mg/kg, ip injected via vehicle consisting 40.5% propylene glycol, 2.7% tween-20, 31.5% PEG400, 15.3% ethanol and 10% water measured at 1 hr post injection to IC50 for human NCI-H460 cells. The format is ADME, organism-based. Particulars: in vivo.
Data set [8] is described as follows: Ratio of plasma concentration in Crl:NU(NCr)-Foxn1 nu mouse at 75 to 100 mg/kg, ip injected via vehicle consisting 40.5% propylene glycol, 2.7% tween-20, 31.5% PEG400, 15.3% ethanol and 10% water measured at 6 hrs post injection to IC50 for human NCI-H460 cells. The format is ADME, organism-based. To be noted: in vivo.
Another data set relates to NCI-H460. Briefly: Antiproliferative activity against human NCI-H460 cells after 72 hrs by CellTiter 96 aqueous nonradioactive cell proliferation assay. The format is functional, cell-based. To be noted: NCI-H460, 72 h. In a few lines:
as §1

Data set [9] can be described thus: Drug uptake in tumor of human LOXIMVI cells xenografted in Crl:NU(NCr)-Foxn1 nu mouse at 40 mg/kg, ip measured at 3 hrs post injection by LC-MS analysis. To be noted: in vivo. The format is ADME, organism-based, Neoplasm. In a few lines: as §2

Turning to `C=CC[C@H]1C[C@]2([C@@H](C)Cc3ccc(OC)c(OC)c3)OCOC2=CC1=O`, the IC50 with M14 is 0.11 µM. Also, the figures for the Time in data set [1] and in data set [5] were 1 h and 3 h, respectively. Moreover, the Drug uptake result in data set [2] was “Active”; in data set [3], “Not Active”; in data set [4], “Active”. The Ratio in [6] is above 6; in [7], above 3; in data set [8], above 4.
For the compound `C=CC[C@H]1C[C@]2([C@@H](C)Cc3ccc(OC)cc3F)OCOC2=CC1=O`, the results for the IC50 with M14 and with NCI-H460 were 0.014 µM and 0.094 µM, respectively. The Drug uptake entry in data set [9] is “Active”.

Broadly, the IC50 is the concentration at which inhibition is half-maximal.
